Screening results as filed in PubChem BioAssay.
Tn7 DDE FP: disrupts Tn7 cyclic peptide binding to fibrin D-Dimer-E complex; P02675; FP displacement of FITC-Tn7 peptide from fibrin DD(E); 0% = median of compound wells per plate; inhibition, % at 8.3 µM; actives 0.13% (n = 370,000); AID 720508;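 active = inhibition above the mean of compounds falling within the control limits plus 3 SD of them, cut at about 14% in these data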
Target sequence (P02675 whole entry, looked up): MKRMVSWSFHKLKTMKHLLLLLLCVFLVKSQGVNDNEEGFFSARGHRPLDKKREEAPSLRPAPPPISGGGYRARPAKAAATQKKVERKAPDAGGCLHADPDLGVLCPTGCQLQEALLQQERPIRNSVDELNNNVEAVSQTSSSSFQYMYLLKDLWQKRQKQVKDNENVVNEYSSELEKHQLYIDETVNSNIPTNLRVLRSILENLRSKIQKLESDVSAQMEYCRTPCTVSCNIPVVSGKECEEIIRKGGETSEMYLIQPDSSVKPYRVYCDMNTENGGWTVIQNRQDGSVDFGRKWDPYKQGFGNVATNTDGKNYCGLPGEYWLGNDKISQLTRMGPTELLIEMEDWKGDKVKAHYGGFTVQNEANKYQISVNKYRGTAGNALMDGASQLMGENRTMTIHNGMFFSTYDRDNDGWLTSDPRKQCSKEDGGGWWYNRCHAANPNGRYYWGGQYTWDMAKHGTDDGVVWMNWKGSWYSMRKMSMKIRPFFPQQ
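assay system = human clot-derived fibrin DD(E) complex | quantity = Fibrin-DD(E) at 2 µM final | timing = 10 min preincubation, 3 h with tracer, room temperature | signal = fluorescence polarization | measure = percent inhibition | benchmarks = high control wells with 10 µM unlabelled Aha-Tn7 peptide (full inhibition) | replicates = singlicate testing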
Tn6 DDE FP: disrupts Tn6 cyclic peptide binding to fibrin D-Dimer-E complex; Fibrin DD(E) TRITC-Tn6 fluorescence polarization displacement; inhibition, % at 8.3 µM; AID 720509; actives 0.21% (n = 370,000); P02675;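 active = inhibition above a per-campaign cutoff: mean of compounds within control limits plus 3 SD, cut at about 15% in these data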
SKN-1 inh: blocks SKN-1 activity in C. elegans; inhibition, % at 21.8 µM; actives 0.49% (n = 360,000); C. elegans VP596 Pgst-4::GFP/RFP ratio, acrylamide-induced, 24 h;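 active = interference check ratio from 0.5 to 1.5 plus GFP to RFP signal ratio inhibition reaching or exceeding a fixed threshold, cut at about 30% in these data, passing the limit was not always enough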
MT1-MMP act inh: blocks activation of human MT1-MMP; P50281; HT1080 RFP-PRO-GFP cells, GFP/RFP ratio fluorescence, overnight; percent of plate control window, DMSO zero; GFP/RFP ratio change, % at 20 µM; actives 0.061% (n = 360,000); AID 651647;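 active = GFP/RFP ratio change of at least 30% with cell ATP level not reduced by more than half and red fluorescence within 50% of control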
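Test system: HT1080 cells expressing an RFP-PRO-GFP fluorescent reporter construct / Compound dosing: single-point 20 µM compound, 1% DMSO / Schedule: cells overnight before dosing, compound overnight, 37 °C, 5% CO2 / Evaluation: GFP/RFP fluorescence ratio / Control set: DMSO and RFP-L50D-GFP cell wells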
Tn7 DDE conf: DD(E)-Tn7 binding inhibition, FP confirmation; shares compounds with Tn7 DDE FP; FP displacement of TRITC-Tn7 peptide from DD(E); 0% set at plate's compound-well median; inhibition, % at 8.3 µM; actives 5% (n = 460); AID 720628;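 active = inhibition above the campaign cutoff, the mean of compounds within control limits plus 3 SD, cut at about 14% in these data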;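 note: displacers lower polarization since freed probe rises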
DDE Tn7 FP ctr: counter-screen hit for Tn7 peptide-fibrin DD(E) binding disruption; shares compounds with Tn7 DDE FP; TRITC-Tn7 probe displacement, fluorescence polarization; inhibition, % at 8.3 µM; actives 3% (n = 460);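 active = inhibition above the cutoff, the mean of compounds lying between the control bounds plus 3 SD of those compounds, cut at about 17% in these data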
Of the large screens only hits and unclear results are named; the others gave an inactive call (follow-up assays come after a bar, where shown). The list is not random: actives were taken first. Their share in the collection is about 0.84%.

CC(C)(C)c1cc[n+](-c2[nH]c(=O)sc2/C=N/NC([S-])=Nc2ccccc2)cc1	Tn7 DDE FP 20.0 | Tn7 DDE conf inactive | DDE Tn7 FP ctr inactive
C[C@@H]1CN([C@H](C)CO)S(=O)(=O)c2ccc(C#CCN(C)C)cc2O[C@@H]1CN(C)Cc1ccccc1F	none
O=C1c2cccc3c(O)ccc(c23)C(=O)N1Cc1ccco1	Tn7 DDE FP 55.9 | Tn7 DDE conf inactive | DDE Tn7 FP ctr inactive
COc1ccc(OCc2cnc(Cl)s2)cc1	none
Cc1ccc(S(=O)(=O)N2C[C@@H]3[C@H]4CC[C@H](C4)[C@@H]3[C@@H](C)C2CC(=O)c2ccccc2)cc1 (stereo not given in full)	none
CCOC(=O)NC(=O)C(/C=N/c1sccc1C(=O)OC)=C(\C)O	Tn7 DDE FP 29.1 | Tn7 DDE conf inactive | DDE Tn7 FP ctr inactive
CC(=O)Nc1ccccc1C(=O)C(=O)Nc1ccc(F)c(Cl)c1	none
CCn1c2ccccc2c2cc(NC(=O)CSc3nnc(-c4cccc(OC)c4)n3N)ccc21	none
CC(OC(=O)C1CCN(c2ccc(C(F)(F)F)cn2)CC1)C(=O)c1ccccc1 (stereo not given)	none
CC(=O)Nc1ccc(N2C(=O)c3cccc4c(O)ccc(c34)C2=O)cc1	Tn7 DDE FP 20.1 | Tn7 DDE conf inactive | DDE Tn7 FP ctr inactive
CCOc1cc(/C=N/Nc2nc(Nc3ccccc3)nc(N3CCCCC3)n2)ccc1OCC(=O)O	none
Cc1ccc2nc(NC(=O)c3ccccn3)sc2c1	none
C[C@H]1CN[C@@H](CCO)/C1=C\c1ccccc1	Tn7 DDE FP 13.9 | Tn7 DDE conf inactive | DDE Tn7 FP ctr inactive
O=C(CP(=O)(c1ccccc1)c1ccccc1)Nn1cnnc1	Tn7 DDE FP 16.5 | Tn7 DDE conf inactive | DDE Tn7 FP ctr inactive
O=C(CSc1nc(-c2ccccc2)cc(=O)[nH]1)Nc1ccc(F)c(F)c1	Tn7 DDE FP 14.1 | Tn7 DDE conf inactive | DDE Tn7 FP ctr inactive
COc1ccc(CCC(=O)N2CCN(c3ccccc3)CC2)cc1OC	Tn7 DDE FP 15.3 | Tn7 DDE conf inactive | DDE Tn7 FP ctr inactive
O=C1CCCc2cc3c(cc21)CC1(C3)Cc2cc3c(cc2C1)C(=O)CCC3	Tn7 DDE FP 14.1 | Tn7 DDE conf inactive | DDE Tn7 FP ctr inactive
O=C(O)C1C2CCC1C(O)C2 (stereo not given)	Tn7 DDE FP 17.1 | Tn7 DDE conf inactive | DDE Tn7 FP ctr inactive
COC(=O)[C@]12C[C@H](CC(=O)N3CCOCC3)C(=O)N(CCC3=CCCCC3)C1=C[C@H](C1CCCC1)O[C@@H]2C	none (no result: SKN-1 inh, MT1-MMP act inh)
CC(C)(C)CC(=O)Nc1nnc(C(F)(F)F)s1	none
Cc1cc(NC(=O)C(C)SCC(=O)OC(C)C(=O)Nc2ccccc2C)no1 (stereo not given)	none
CCN(Cc1ccc(OC)c(F)c1)C(C)C(=O)Nc1ccc(S(=O)(=O)N2CCCC2)cc1 (stereo not given)	none
COC(=O)c1ccc(C2NC(=O)CCC2[N+](=O)[O-])cc1 (stereo not given)	Tn7 DDE FP 14.1 (no result: MT1-MMP act inh) | Tn7 DDE conf inactive | DDE Tn7 FP ctr inactive
O=C1c2cccc3c(O)ccc(c23)C(=O)N1c1ccc(Cl)cc1	Tn7 DDE FP 40.3 | Tn7 DDE conf inactive | DDE Tn7 FP ctr inactive
Cc1cc(C(F)F)n2ncc(C(=O)NCc3ccccc3C(F)(F)F)c2n1	Tn7 DDE FP 14.3 | Tn7 DDE conf inactive | DDE Tn7 FP ctr inactive
CCOC(=O)c1sc2nc3n(c(=O)c2c1C)CCC3	Tn7 DDE FP 15.0 | Tn7 DDE conf inactive | DDE Tn7 FP ctr inactive
COc1ccc(NC(=O)CN2C(=O)C(C)Oc3ccccc32)cc1OC (stereo not given)	Tn7 DDE FP 14.2 | Tn7 DDE conf inactive | DDE Tn7 FP ctr inactive
Cc1cccc(NC(=O)C(CC(C)C)NC(=O)C2CCC(C)CC2)n1 (stereo not given)	none
C[C@@H]1O[C@@H](n2c3ccc(Cl)cc3c3ccc4c5cc(Cl)ccc5[nH]c4c32)[C@H](O)[C@H](O)[C@H]1O	none (no result: SKN-1 inh, MT1-MMP act inh)
O=C(CN1CCC(NC(=O)NC2CCCC2)CC1)Nc1ccc2c(c1)OCCO2	none (no result: SKN-1 inh, MT1-MMP act inh)
CCC(C)N(C(=O)COC(=O)c1ccc(N)c([N+](=O)[O-])c1)C1CCS(=O)(=O)C1 (stereo not given)	none
O=C(NCc1ccc(Cl)cc1)c1ccc(Cn2cc(C(F)(F)F)ccc2=O)cc1	Tn7 DDE FP 48.7 | Tn7 DDE conf 26.9 | DDE Tn7 FP ctr inactive
